In ChEMBL document CHEMBL1123814, “Synthesis and beta-lactamase inhibitory properties of 2 beta-[(1,2,3-triazol-1-yl)methyl]-2 alpha-methylpenam-3 alpha-carboxylic acid 1,1-dioxide and related triazolyl derivatives” (J Med Chem, 1987):
≈ marks a conversion by molar mass, not a printed value.

What was measured:
Serratia marcescens [1] = test: Growth inhibition against Beta lactamase producing bacteria, Serratia marcescens was determined for the compound in the combination with Ampicillin; format: functional
In short: (§1)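 Bacteria (β-lactamase producers) were grown in Mueller Hinton broth and diluted to 10⁷ cfu/mL. They were inoculated into the same medium containing ampicillin plus triazole and incubated at 37 °C for 20 h. The MIC was the lowest concentration leaving the medium free of turbidity.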

Staphylococcus aureus [2] = test: Growth inhibition against Beta lactamase producing bacteria, Staphylococcus aureus (ATCC90124) was determined for the compound in the combination with Ampicillin; format: functional; in short: as §1
Escherichia coli [3] = test: Growth inhibition against Beta lactamase producing bacteria, Escherichia coli (TH-13) was determined for the compound in the combination with Ampicillin; format: functional; in short: as §1
Escherichia coli [4] = test: Minimum inhibitory concentration against 30 strains of Escherichia coli; format: functional
Proteus vulgaris [5] = test: Growth inhibition against Beta lactamase producing bacteria, Proteus vulgaris (IID OX-19)was determined for the compound in the combination with Ampicillin; format: functional; in short: as §1
Escherichia coli [6] = test: Growth inhibition against Beta lactamase producing bacteria, Escherichia coli (TH-397) was determined for the compound in the combination with Ampicillin; format: functional; in short: as §1
Proteus mirabilis [7] = test: Growth inhibition against Beta lactamase producing bacteria, Proteus mirabilis (121K) was determined for the compound in the combination with Ampicillin; format: functional; in short: as §1
Staphylococcus aureus [8] = test: Growth inhibition against Beta lactamase producing bacteria, Staphylococcus aureus (S-54K) was determined for the compound in the combination with Ampicillin; format: functional; in short: as §1
Staphylococcus aureus [9] = test: Minimum inhibitory concentration of Ampicillin required for growth inhibition of Beta lactamase producing bacteria Staphylococcus aureus (ATCC90124); format: functional
In short: (§2)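 The inoculum was 10⁷ cfu/mL, incubated at 37 °C for 20 h. The MIC was the lowest concentration that left the medium free of turbidity.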

Proteus mirabilis [10] = test: Minimum inhibitory concentration of Ampicillin required for growth inhibition of Beta lactamase producing bacteria Proteus mirabilis (121K); format: functional
In short: (§3)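 Micro broth dilution MIC of ampicillin tested on its own. β-Lactamase-producing bacteria were grown in Mueller Hinton broth and inoculated at 10⁷ cfu/mL into medium containing ampicillin.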

Escherichia coli [11] = test: Minimum inhibitory concentration of Ampicillin required for growth inhibition of Beta lactamase producing bacteria Clinically isolated Escherichia coli (TH-13); format: functional; in short: as §2
Serratia marcescens [12] = test: Minimum inhibitory concentration of Ampicillin required for growth inhibition of Beta lactamase producing bacteria Serratia marcescens; format: functional; in short: as §3
Staphylococcus aureus [13] = test: Minimum inhibitory concentration of Ampicillin required for growth inhibition of Beta lactamase producing bacteria Staphylococcus aureus (S-54K); format: functional; in short: as §2
Escherichia coli [14] = test: Minimum inhibitory concentration of Ampicillin required for growth inhibition of Beta lactamase producing bacteria Clinically isolated Escherichia coli (TH-397); format: functional
In short: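 Broth microdilution in Mueller Hinton broth. Ampicillin was tested with the triazole fixed at 10 µg/mL against a β-lactamase-producing clinical isolate, with an inoculum of 10⁷ cfu/mL. Plates were incubated at 37 °C for 20 h. The MIC was the lowest concentration that left the medium free of turbidity.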

Proteus vulgaris [15] = test: Minimum inhibitory concentration of Ampicillin required for growth inhibition of Beta lactamase producing bacteria Proteus vulgaris (IID OX-19); format: functional; in short: as §3
[16] = Inhibitory activity against cephalosporinase from Proteus morganii TH-64 using cephalothin (40 uM) as a substrate; […]; parameters: species or system Morganella morganii
In short: (§4)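 Isolated β-lactamase (cephalosporinase) was inhibited in a microiodometric assay. Substrate concentration was 40 μM, and the 50% inhibitory concentration (M) was determined.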

Beta-lactamase OXA-1 = Beta-lactamase OXA-1 (Escherichia coli, UniProt P13661); test: Inhibitory activity against Beta-lactamase type OXA1 (penicillinase) from Escherichia coli OXA1 using ampicillin (40 uM) as a substrate
In short: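 Isolated β-lactamase tested by microiodometric assay, measuring substrate hydrolysis. Ampicillin substrate at 40 μM. Value reported as the 50% inhibitory concentration.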

[17] = Inhibitory activity against cephalosporinase from Proteus vulgaris TH-147 using cephalexin (40 uM) as a substrate; in short: as §4
[18] = Inhibitory activity against cephalosporinase from Proteus morganii TH-64 using cephalothin (40 uM) as a substrate; parameters: species or system Morganella morganii
In short: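 Isolated β-lactamases were tested by the microiodometric assay, with each line's substrate at 40 μM.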

Chain of Beta-lactamase OXA-1 (P13661 whole entry): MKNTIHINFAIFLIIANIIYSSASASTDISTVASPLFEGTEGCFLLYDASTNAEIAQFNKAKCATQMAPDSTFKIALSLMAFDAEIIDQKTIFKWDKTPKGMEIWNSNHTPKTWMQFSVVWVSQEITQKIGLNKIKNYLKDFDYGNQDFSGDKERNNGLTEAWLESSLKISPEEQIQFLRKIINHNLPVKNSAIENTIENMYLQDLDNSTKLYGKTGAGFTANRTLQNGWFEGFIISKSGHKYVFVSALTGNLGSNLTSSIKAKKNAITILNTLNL

MIC (Serratia marcescens [1])	MIC (Staphylococcus aureus [2])	MIC (Escherichia coli [3])	MIC (Proteus vulgaris [5])	MIC (Escherichia coli [6])	MIC (Proteus mirabilis [7])	MIC (Staphylococcus aureus [8])	Structure (SMILES)	MIC50 (Escherichia coli [4])	MIC70 (Escherichia coli [4])	also measured
25 µg/mL	0.2 µg/mL	6.25 µg/mL	0.39 µg/mL	6.25 µg/mL	0.78 µg/mL	0.2 µg/mL	CC1(C)S[C@@H]2[C@H](NC(=O)C(N)c3ccccc3)C(=O)N2[C@H]1C(=O)O.COC(=O)c1cnnn1C[C@@]1(C)[C@H](C(=O)[O-])C2C(=O)CC2S1(=O)=O.[Na+] (stereo not given in full)	–	–	–
–	–	–	–	–	–	–	CC1(C)[C@H](C(=O)O)N2C(=O)C[C@H]2S1(=O)=O.CCN1CCN(C(=O)N[C@@H](C(=O)N[C@@H]2C(=O)N3[C@@H]2SC(C)(C)[C@@H]3C(=O)O)c2ccccc2)C(=O)C1=O	12.5 µg/mL	25 µg/mL	–
100 µg/mL	0.39 µg/mL	100 µg/mL	1.56 µg/mL	50 µg/mL	25 µg/mL	0.78 µg/mL	CC1(C)S[C@@H]2[C@H](NC(=O)C(N)c3ccccc3)C(=O)N2[C@H]1C(=O)O.C[C@]1(Cn2cc([Si](C)(C)C)nn2)[C@H](C(=O)[O-])C2C(=O)CC2S1(=O)=O.[Na+] (stereo not given in full)	–	–	–
–	–	–	–	–	–	–	CC1(C)S[C@@H]2[C@H](/N=C/N3CCCCCC3)C(=O)N2[C@H]1C(=O)O.CC1(C)[C@H](C(=O)O)N2C(=O)C[C@H]2S1(=O)=O	0.1 µg/mL	0.39 µg/mL	–
12.5 µg/mL	0.2 µg/mL	3.13 µg/mL	0.39 µg/mL	3.13 µg/mL	0.78 µg/mL	0.2 µg/mL	CC1(C)S[C@@H]2[C@H](NC(=O)C(N)c3ccccc3)C(=O)N2[C@H]1C(=O)O.COC(=O)c1cn(C[C@@]2(C)[C@H](C(=O)[O-])C3C(=O)CC3S2(=O)=O)nn1.[Na+] (stereo not given in full)	–	–	–
–	–	–	–	–	–	–	CC1(C)S[C@@H]2[C@H](/N=C/N3CCCCCC3)C(=O)N2[C@H]1C(=O)O [AMDINOCILLIN]	3.13 µg/mL (≈ 9.62 µM)	12.5 µg/mL (≈ 38.4 µM)	–
–	–	–	–	–	–	–	CC1(C)S[C@@H]2[C@H](NC(=O)[C@H](N)c3ccccc3)C(=O)N2[C@H]1C(=O)O [AMPICILLIN]	400 µg/mL (≈ 1140 µM)	>400 µg/mL	MIC (Staphylococcus aureus [9]): 25 µg/mL (≈ 71.5 µM); MIC (Proteus mirabilis [10]): > 400 µg/mL; MIC (Escherichia coli [11]): 200 µg/mL (≈ 572 µM); MIC (Serratia marcescens [12]): 400 µg/mL (≈ 1140 µM); MIC (Staphylococcus aureus [13]): 25 µg/mL (≈ 71.5 µM); MIC (Escherichia coli [14]): 400 µg/mL (≈ 1140 µM); MIC (Proteus vulgaris [15]): 200 µg/mL (≈ 572 µM)
–	–	–	–	–	–	–	CC1=C(C(=O)O)N2C(=O)[C@@H](NC(=O)[C@H](N)c3ccccc3)[C@H]2SC1 [CEPHALEXIN ANHYDROUS]	25 µg/mL (≈ 72 µM)	100 µg/mL (≈ 288 µM)	–
–	–	–	–	–	–	–	O=C(O)[C@H]1/C(=C/CO)O[C@@H]2CC(=O)N21 [CLAVULANIC ACID]	–	–	IC50 [16]: Not Active; IC50 (Beta-lactamase OXA-1): 3.2 µM; IC50 [17]: 0.16 µM
–	–	–	–	–	–	–	CCN1CCN(C(=O)N[C@@H](C(=O)N[C@@H]2C(=O)N3[C@@H]2SC(C)(C)[C@@H]3C(=O)O)c2ccccc2)C(=O)C1=O [PIPERACILLIN]	50 µg/mL (≈ 96.6 µM)	200 µg/mL (≈ 386 µM)	–
–	–	–	–	–	–	–	CC1(C)[C@H](C(=O)O)N2C(=O)C[C@H]2S1(=O)=O [SULBACTAM]	–	–	IC50 (Beta-lactamase OXA-1): 22 µM; IC50 [17]: 0.8 µM; IC50 [18]: 1 µM

Structure (SMILES)	MIC (Serratia marcescens [1])	MIC (Staphylococcus aureus [2])	MIC (Escherichia coli [3])	MIC (Proteus vulgaris [5])	MIC (Escherichia coli [6])	MIC (Proteus mirabilis [7])	MIC (Staphylococcus aureus [8])	MIC50 (Escherichia coli [4])	MIC70 (Escherichia coli [4])	also measured
CC1(C)S[C@@H]2[C@H](NC(=O)[C@H](N)c3ccccc3)C(=O)N2[C@H]1C(=O)O.CC1(C)[C@H](C(=O)O)N2C(=O)C[C@H]2S1(=O)=O	3.13 µg/mL	0.2 µg/mL	6.25 µg/mL	1.56 µg/mL	0.78 µg/mL	6.25 µg/mL	0.2 µg/mL	12.5 µg/mL	100 µg/mL	–
